Experimental findings from ChEMBL document CHEMBL1130095, “Synthesis of analogs of 2-methoxyestradiol with enhanced inhibitory effects on tubulin polymerization and cancer cell growth” (J Med Chem, 1997) are described below.

Assay [1] deals with DU-145. Description: The In vitro cytotoxicity value corresponding to 50% growth inhibition against DU-145 (prostate) cell line. Type of assay: functional. The following applies: Homo sapiens.
Assay [2] addresses Estrogen receptor (Rattus norvegicus) (UniProt P06211+Q62986). As to the kind of experiment: Relative binding affinity for estrogen receptor using a tritium labeled estrogen as the tracer and immature rat uterine cytosol. Type of assay: protein assay. The following applies: Uterus. The method in brief: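 Competitive radiometric binding with a tritiated estrogen tracer and immature rat uterine cytosol as receptor source, incubated at 0 °C for 18 or 20 h. […] Coefficient of variation between replicate experiments is typically below 30%.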

Assay [3] concerns HCT-116. Description: In vitro cytotoxicity value corresponding to 50% growth inhibition against HCT116 (colon) cell line. Type of assay: functional. The following applies: Homo sapiens.
For assay [4], the system named is HOP-62. Description: In vitro cytotoxicity value corresponding to 50% growth inhibition against HOP-62(non small cell lung) cell line. Type of assay: functional. The following applies: Homo sapiens.
In assay [5] the test system is Panel (Carcinoma cell lines). As to the kind of experiment: Mean graph midpoint for growth inhibition of all human cancer cell lines. Type of assay: functional.
For assay [6], the system named is MDA-MB-435. As to the kind of experiment: In vitro cytotoxicity value corresponding to 50% growth inhibition against MDA-MB-435 (breast) cell line. The following applies: Homo sapiens. Type of assay: functional.
The subject of assay [7] is OVCAR-3. Description: In vitro cytotoxicity value corresponding to 50% growth inhibition against OVCAR-3 (ovarian) cell line. Type of assay: functional. The following applies: Homo sapiens.
For assay [8], the system named is SF-539. As to the kind of experiment: The In vitro cytotoxicity corresponding to 50% growth inhibition against […] (central nervous system) cell line. Type of assay: functional. The following applies: Homo sapiens.
Assay [9] has as its system SN12C. Description: In vitro cytotoxicity value corresponding to 50% growth inhibition against SN12C (renal) cell line. Type of assay: functional. The following applies: Homo sapiens.
For assay [10], the target named is T1, Tubulin (Bos taurus, UniProt Q6B856+Q862L2+Q862F3). As to the kind of experiment: The compound was evaluated for inhibition of tubulin polymerization, which is purified from bovine brain. Type of assay: functional. The method, boiled down: (§1)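 Electrophoretically homogeneous bovine brain tubulin at 1.2 mg/mL (12 µM), preincubated at 26 °C with varying compound concentrations, then chilled on ice before GTP was added. Assembly was followed at 26 °C by turbidity at 350 nm, and the extent was read at 20 min. IC50 was derived graphically from at least two independent assays.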

Assay [11] concerns the target Tubulin (Bos taurus) (UniProt Q6B856+Q862L2+Q862F3). As to the kind of experiment: The compound was evaluated for inhibition of colchicine binding to tubulin. Type of assay: protein assay. The following applies: concentration not given here. The method in brief: (§2)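 Mixtures held 1.0 µM bovine brain tubulin (0.1 mg/mL), 5.0 µM [³H]colchicine and 50 µM inhibitor, incubated 10 min at 37 °C. Bound-colchicine inhibition is given as percent, from triplicate samples in each experiment.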

The test system of assay [12] is UACC-62. As to the kind of experiment: In vitro cytotoxicity value corresponding to 50% growth inhibition against UACC-62(melanoma) cell line. Type of assay: functional. The following applies: Homo sapiens.
Assay [13] concerns HOP-62. Description: The In vitro cytotoxicity value is the concentration corresponding to 50% growth inhibition against HOP-62 (non small cell lung) cell line. Type of assay: functional. The following applies: Homo sapiens.
For assay [14], the target named is T1, Tubulin. As to the kind of experiment: Evaluated for inhibition of tubulin polymerization. Type of assay: functional. The method in brief: as §1
Assay [15] concerns HCT-116. As to the kind of experiment: The In vitro cytotoxicity value is the concentration of the compound corresponding to 50% growth inhibition againstHCT-116 (colon) cell line. Type of assay: functional. The following applies: Homo sapiens.
Assay [16] has as its target Tubulin beta chain (Bos taurus) (UniProt Q6B856). As to the kind of experiment: Evaluated for % inhibition of colchicine binding to tubulin. Set-up: concentration or dose not given beside the values. The following applies: concentration not given here. The method, boiled down:
as §2

The test system of assay [17] is DU-145. Description: In vitro cytotoxicity value is the concentration corresponding to 50% growth inhibition against DU-145 (prostate) cell line. The following applies: Homo sapiens. Type of assay: functional.
Assay [18] concerns HOP-62. As to the kind of experiment: In vitro cytotoxicity value is the concentration corresponding to 50% growth inhibition against HOP-62(non small cell lung) cell line. Type of assay: functional. The following applies: Homo sapiens.
For assay [19], the system named is HCT-116. As to the kind of experiment: In vitro cytotoxicity value is the concentration of the compound corresponding to 50% growth inhibition against HCT116 (colon) cell line. Type of assay: functional. The following applies: Homo sapiens.
Assay [20] concerns MDA-MB-435. Description: In vitro cytotoxicity value is the concentration corresponding to 50% growth inhibition against MDA-MB-435 (breast) cell line. Type of assay: functional. The following applies: Homo sapiens.
Assay [21] relates to OVCAR-3. Description: In vitro cytotoxicity value is the concentration corresponding to 50% growth inhibition against OVCAR-3 (ovarian) cell line. Type of assay: functional. The following applies: Homo sapiens.
In assay [22] the test system is SF-539. Description: In vitro cytotoxicity value is the concentration corresponding to 50% growth inhibition against […] (central nervous system) cell line. Type of assay: functional. The following applies: Homo sapiens.
For assay [23], the system named is SN12C. As to the kind of experiment: In vitro cytotoxicity value is the concentration corresponding to 50% growth inhibition against SN12C (renal) cell line. Type of assay: functional. The following applies: Homo sapiens.
Assay [24] concerns UACC-62. As to the kind of experiment: In vitro cytotoxicity value is the concentration corresponding to 50% growth inhibition against UACC-62(melanoma) cell line. Type of assay: functional. The following applies: Homo sapiens.

Chain of Tubulin beta chain (Bos taurus) (Q6B856 whole entry): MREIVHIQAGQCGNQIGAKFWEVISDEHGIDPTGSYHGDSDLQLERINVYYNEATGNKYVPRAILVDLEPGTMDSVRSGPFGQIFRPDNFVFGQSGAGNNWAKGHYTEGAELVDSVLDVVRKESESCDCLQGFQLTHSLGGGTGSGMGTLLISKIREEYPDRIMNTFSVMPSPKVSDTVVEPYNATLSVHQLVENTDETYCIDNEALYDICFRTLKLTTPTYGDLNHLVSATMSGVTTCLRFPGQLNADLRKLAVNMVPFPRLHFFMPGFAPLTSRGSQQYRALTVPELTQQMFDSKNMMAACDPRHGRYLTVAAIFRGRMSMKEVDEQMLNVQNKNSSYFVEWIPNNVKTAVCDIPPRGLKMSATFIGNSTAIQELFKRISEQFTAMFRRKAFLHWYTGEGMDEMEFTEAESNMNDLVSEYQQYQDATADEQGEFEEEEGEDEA

As for `C[C@]12CC[C@@H]3c4cc(OCC(F)(F)F)c(O)cc4/C(=N\O)C[C@H]3[C@@H]1CC[C@@H]2O`, the GI50 in [1] was found to be 0.049 µM; in assay [3], 0.031 µM; in [4] it was 0.017 µM; in [5], 0.066 µM; in [6], 0.01 µM; in [7], 0.016 µM. The GI50 in assay [8] was 0.021 µM; in assay [9] it was 0.045 µM; in assay [12] it was 0.015 µM. Further, in assay [2], the relative binding affinity (RBA) worked out at 0.007. The IC50 in assay [10] turned out to be 2.3 µM. In assay [11], the inhibition worked out at 28%.

`Cc1cc2cc3c(cc2o1)CC[C@@H]1[C@@H]3CC[C@]2(C)[C@@H](O)CC[C@@H]12`: the GI50 in assay [1] was 17 µM; in assay [3], 0.51 µM; in assay [13], 19 µM; in assay [5], 14 µM; in assay [6], 23 µM; in assay [7], 18 µM. The GI50 in assay [8] was determined as 14 µM; in assay [9], 16 µM; in assay [12], 16 µM. The IC50 in assay [14] is greater than 40 µM.

In the case of `COc1cc2c(cc1O)CC[C@@H]1[C@@H]2CC[C@]2(C)[C@@H](O)CC[C@@H]12` [2-METHOXYESTRADIOL], the GI50 amounted to 1.8 µM in assay [1]; 0.47 µM in assay [15]; 0.7 µM in assay [13]; 1.3 µM in assay [5]; 0.08 µM in assay [6]; 0.21 µM in [7]. Further, the GI50 in assay [8] was determined as 0.32 µM; in assay [9] it was 0.95 µM; in [12], 0.36 µM. The compound further showed a relative binding affinity (RBA) in [2] of 0.245. Further, the IC50 in [14] came to 3.1 µM. Moreover, the inhibition in assay [16] worked out at 19%.

With `C[C@]12CC[C@@H]3c4cc(Br)c(O)c(Br)c4CC[C@H]3[C@@H]1CC[C@@H]2O`, the GI50 in assay [1] turned out to be 40 µM; in [15], 20 µM; in [5], 25 µM; in [6], 27 µM; in assay [7], 17 µM; in assay [8], 21 µM. Moreover, the GI50 in [9] is 28 µM; in [12], 17 µM. The IC50 in assay [14] is greater than 40 µM.

Turning to `C[C@]12CC[C@@H]3c4cc(OCC(F)(F)F)c(O)cc4C(=O)C[C@H]3[C@@H]1CC[C@@H]2O`, the GI50 turned out to be 15 µM in assay [17]; 8.7 µM in assay [18]; 3.7 µM in [19]; 9.8 µM in [5]; 27 µM in assay [20]; 3.5 µM in assay [21]. Further, the figures for the GI50 in assay [22], in [23] and in assay [24] were 5.1 µM, 24 µM and 3.3 µM, respectively. This compound also showed an IC50 in assay [10] of 24 µM. Also, in assay [11], the inhibition was 1.7%.

As usually defined, the GI50 is the concentration that inhibits growth by half. Broadly, the IC50 is the concentration that gives 50% inhibition. The term inhibition denotes the relative decrease from the control value, in per cent.
